Measured values taken from publication PMC3443740 (Journal of immunology (Baltimore, Md. : 1950), 2012).

Columns and labels:
[1] = test system: panel of 121 kinases; assay: kinase selectivity profiling; assay type: biochemical; settings: panel of 121 kinases in vitro; Ruxolitinib at 0.1 μM
[2] = target: TrkA (Homo sapiens, UniProt P04629); assay: in vitro protein kinase assay, TrkA; assay type: biochemical; settings: read-out: inhibition of TrkA
[3] = target: IRAK1 (Homo sapiens, UniProt P51617); assay: in vitro protein kinase assay, IRAK1; assay type: biochemical; settings: 1 μM Ruxolitinib
Chain of IRAK1 (P51617 whole entry, species assumed): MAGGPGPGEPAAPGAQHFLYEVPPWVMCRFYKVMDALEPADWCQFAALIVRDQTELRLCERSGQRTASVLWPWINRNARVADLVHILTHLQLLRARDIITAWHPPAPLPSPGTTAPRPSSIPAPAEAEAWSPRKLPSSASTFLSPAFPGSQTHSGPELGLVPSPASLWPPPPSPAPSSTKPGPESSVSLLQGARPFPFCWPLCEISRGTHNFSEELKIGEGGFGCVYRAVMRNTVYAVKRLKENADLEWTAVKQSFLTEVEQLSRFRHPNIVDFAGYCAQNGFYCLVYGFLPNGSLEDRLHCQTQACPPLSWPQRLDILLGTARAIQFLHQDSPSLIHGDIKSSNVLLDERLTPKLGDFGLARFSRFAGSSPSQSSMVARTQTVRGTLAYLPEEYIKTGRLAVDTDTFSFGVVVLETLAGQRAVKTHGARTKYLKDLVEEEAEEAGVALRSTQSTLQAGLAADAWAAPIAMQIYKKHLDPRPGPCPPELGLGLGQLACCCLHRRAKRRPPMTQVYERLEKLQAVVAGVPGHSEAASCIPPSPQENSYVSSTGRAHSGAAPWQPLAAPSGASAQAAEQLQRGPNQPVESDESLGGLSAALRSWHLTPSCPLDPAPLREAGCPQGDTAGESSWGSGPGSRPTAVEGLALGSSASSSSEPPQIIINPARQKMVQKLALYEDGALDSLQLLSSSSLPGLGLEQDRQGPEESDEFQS

[4] = target: MARK3 (Homo sapiens, UniProt P27448); assay: in vitro protein kinase assay, MARK3; assay type: biochemical; settings: 1 μM Ruxolitinib
Chain of MARK3 (P27448 whole entry, species assumed): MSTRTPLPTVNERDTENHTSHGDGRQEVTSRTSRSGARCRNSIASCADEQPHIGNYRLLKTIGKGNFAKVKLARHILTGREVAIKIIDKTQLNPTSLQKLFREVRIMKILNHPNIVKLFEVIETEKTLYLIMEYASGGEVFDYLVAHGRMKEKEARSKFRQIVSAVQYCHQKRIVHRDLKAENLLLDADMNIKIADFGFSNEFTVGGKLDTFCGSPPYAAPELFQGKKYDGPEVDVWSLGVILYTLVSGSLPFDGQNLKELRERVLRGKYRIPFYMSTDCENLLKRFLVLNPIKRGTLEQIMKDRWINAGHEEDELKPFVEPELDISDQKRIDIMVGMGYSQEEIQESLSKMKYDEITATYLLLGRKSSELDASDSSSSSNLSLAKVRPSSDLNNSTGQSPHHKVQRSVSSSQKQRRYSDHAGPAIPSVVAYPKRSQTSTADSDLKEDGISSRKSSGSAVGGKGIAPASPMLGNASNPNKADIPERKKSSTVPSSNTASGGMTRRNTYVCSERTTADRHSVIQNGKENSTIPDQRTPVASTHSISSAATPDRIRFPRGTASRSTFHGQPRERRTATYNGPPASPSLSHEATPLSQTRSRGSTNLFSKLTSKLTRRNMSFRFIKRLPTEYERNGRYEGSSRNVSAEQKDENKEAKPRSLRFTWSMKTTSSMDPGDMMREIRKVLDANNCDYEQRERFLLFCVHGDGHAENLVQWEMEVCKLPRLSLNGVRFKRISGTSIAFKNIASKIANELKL

[5] = test system: BMDMs; assay: LPS induced signaling in BMDMs, immunoblotting; assay type: cell-based, mouse; settings: 0.5 μM Ruxolitinib, 100 ng/ml LPS
Summary of the method: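 Wild-type mouse BMDMs were pretreated 1 h with 0.5 µM test compound, then stimulated with 100 ng/ml LPS for varying times. Cells were lysed directly in SDS sample buffer and run on 10% polyacrylamide gels, then transferred to nitrocellulose. Blots were probed for total and phospho STAT3 (Y705, S727), phospho-STAT1 Y701, ERK1/2, p38, phospho-JNK, phospho-p105 and IκBα, with HRP secondaries and ECL detection.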

[6] = test system: BMDMs; assay: LPS induced IL-10 mRNA; assay type: cell-based, mouse; settings: 100 ng/ml LPS
Summary of the method: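 BMDMs came from wild-type or IFNαβR knockout mice, cultured 7 d with mCSF and used 24 h after replating. They were pretreated 1 h with test compound (0.5 µM or 5 µM), then given 100 ng/ml E. coli O26:B6 LPS over a time course. IL-10 mRNA was measured by Q-PCR (18s-normalised) and secreted IL-10 by multiplex assay. SD from independent cultures of four mice.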

[7] = test system: BMDMs; assay: IFNβ induced IL-10 and IL-6 transcription in BMDMs; assay type: cell-based, mouse; settings: 0.5 μM Ruxolitinib, 500 Units/ml IFNβ, wild type BMDMs
Summary of the method: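 Wild-type mouse BMDMs were grown 7 d from bone marrow in DMEM with 10% heat-inactivated FBS and 5 ng/ml mCSF, then replated and used 24 h later. Cells were pretreated 1 h with 0.5 µM test compound, then given 500 U/ml IFN-β for varying times. IL-10 or IL-6 mRNA was measured by SYBR green Q-PCR, normalised to 18s against unstimulated wild-type controls. Four mice, independent cultures.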

[8] = test system: BMDMs; assay: LPS induced pro-inflammatory cytokine production in BMDMs; assay type: cell-based, mouse
Summary of the method: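 BMDMs came from wild-type, IL-10 knockout or IFNαβR knockout mice and were pretreated 1 h with 0.5 µM test compound. Stimulation was 100 ng/ml LPS over a time course, or LPS ± 100 ng/ml IL-10 for 6 h in IL-10 knockout cells. Secreted TNF-α, IL-6, IL-12p40 and IL-12p70 were measured by Luminex multiplex, and the matching mRNAs (IL-12p35 for p70) by 18s-normalised Q-PCR. Four mice per genotype.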

[9] = test system: phospho Tyr705 STAT3; settings: BMDMs, 100 ng/ml IL-10 30 min
[10] = test system: phospho-Y701 STAT1; settings: BMDMs, 500 Units/ml IFNβ 30 min
[11] = test system: DBA/1J mice; settings: IP LPS, 5mg/kg Tofacitinib, ref [50]; cited from earlier work
[12] = 0.5 μM Ruxolitinib, wild type BMDMs
[13] = 0.5 μM Ruxolitinib, 100 ng/ml LPS
[14] = 0.5 μM Ruxolitinib, 100 ng/ml LPS 6 h

Chain of TrkA (P04629 33-796, species assumed): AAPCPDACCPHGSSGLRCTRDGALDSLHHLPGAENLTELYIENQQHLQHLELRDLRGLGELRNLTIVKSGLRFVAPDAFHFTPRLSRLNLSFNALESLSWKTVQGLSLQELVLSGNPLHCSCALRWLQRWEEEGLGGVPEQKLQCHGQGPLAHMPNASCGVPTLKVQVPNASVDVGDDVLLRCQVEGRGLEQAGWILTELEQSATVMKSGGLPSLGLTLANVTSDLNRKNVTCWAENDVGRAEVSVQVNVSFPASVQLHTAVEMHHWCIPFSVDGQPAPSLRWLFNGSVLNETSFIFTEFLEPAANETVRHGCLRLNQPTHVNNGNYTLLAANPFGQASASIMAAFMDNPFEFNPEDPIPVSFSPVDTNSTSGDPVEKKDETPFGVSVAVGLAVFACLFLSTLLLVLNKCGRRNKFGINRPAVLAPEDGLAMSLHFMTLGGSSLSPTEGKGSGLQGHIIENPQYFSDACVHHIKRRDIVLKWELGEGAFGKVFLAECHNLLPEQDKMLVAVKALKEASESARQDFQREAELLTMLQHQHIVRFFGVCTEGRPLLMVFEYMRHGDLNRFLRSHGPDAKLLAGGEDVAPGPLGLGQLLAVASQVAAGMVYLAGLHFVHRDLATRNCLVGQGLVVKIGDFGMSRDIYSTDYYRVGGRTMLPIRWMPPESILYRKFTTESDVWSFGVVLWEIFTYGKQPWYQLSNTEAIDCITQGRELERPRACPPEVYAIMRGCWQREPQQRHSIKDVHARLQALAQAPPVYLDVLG

With `N#C/C(=C/c1ccc(O)c(O)c1)C(=O)NCc1ccccc1` [AG-490] the “selectivity in kinase panel” value [1] was “could also block several Ser/Thr kinases”.
In the case of `N#CC[C@H](C1CCCC1)n1cc(-c2ncnc3[nH]ccc23)cn1` [Ruxolitinib], the inhibition at 0.1 µM [2] is reported as greater than 50%, the “activity against IRAK1” value [3] is reported as “weak activity” and the “activity against MARK3” value [4] is reported as “weak activity”. The “LPS induced STAT1 Y701 phosphorylation” value [5] was “blocked”, the “TLR4 induced activation of the ERK1/2, p38 or JNK MAPK cascades” value [5] was “did not affect” and the “activation of the NFκB pathway (IκBα degradation, p105 and IκBα phosphorylation)” value [5] was “no major affects”. For the same molecule, the “phosphorylation of STAT3 on S727” value [5] was “not blocked”, the “phosphorylation of STAT3 on Y705 in response to LPS” value [5] was “completely blocked” and the “IL-10 levels secreted from IFNαβR knockout macrophages” value ([6]; 0.5 μM Ruxolitinib) was “did not affect”. The “IL-10 secreted into the media at later time points (8 to 24 h)” value [6, 12] was “decrease”, the “IL-10 secretion at 4 h” value [6, 12] was “unaffected” and the “initial transcription of IL-10” value [6, 12] was “did not affect”. The “transcription of IL-10 at later time points” value [6, 12] was “reduce”, the “IFNβ induced IL-10 transcription” value [7] was “greatly reduced” and the “IFNβ stimulated IL-6 transcription” value [7] was “inhibited”. For the same molecule, the “IL-6 production from IFNαβR knockout macrophages” value [8, 13] was “increased”, the “IL-6 production from wild type cells” value [8, 13] was “increased” and the “TNFα production in IL-10 knockout cells” value [8, 13] was “little effect”. The “peak amount of LPS-induced IL-12 mRNA in IL-10 knockout cells” value [8, 13] was “decreased”, the “secreted levels of IL-6 in wild type and IL-10 knockout cells” value [8, 13] was “intermediate between the wild type and IL-10 knockout cells” and the “production of IL-6 by LPS in IL-10 knockout BMDMs” value [8, 14] was “moderately decreased”. The “production of TNFα by LPS in IL-10 knockout BMDMs (decrease)” value [8, 14] was “to a lesser extent”, the “TNFα mRNA and secreted protein levels in wild type cells” value ([8]; 0.5 μM Ruxolitinib, 100 ng/ml LPS, to similar values as IL-10 knockout BMDMs) was “increased” and the “inhibitory effects of IL-10 on TNFα and IL-6 production” value ([8]; IL-10 knockout BMDMs, 0.5 μM Ruxolitinib, LPS and 100 ng/ml IL-10 6 h) was “blocked”.
In the case of `C[C@@H]1CCN(C(=O)CC#N)C[C@@H]1N(C)c1ncnc2[nH]ccc12` [Tofacitinib], the “IL-10 mRNA at later time points” value ([6]; 5 μM Tofacitinib) is reported as “inhibited”, the “IL-10 secretion at 8 and 16h after LPS stimulation” value ([6]; 5 μM Tofacitinib) is reported as “decreased” and the “initial phase of IL-10 transcription” value ([6]; 5 μM Tofacitinib) is reported as “did not affect”. The “IL-6 secretion following 24h of LPS stimulation” value ([8]; Tofacitinib) was “increased”, the “TNF and IL-12 production in response to a prolonged stimulation with LPS” value ([8]; Tofacitinib at a concentration able to inhibit STAT3 phosphorylation) was “increased” and the “IL-10 stimulated STAT3 phosphorylation” value [9] was “able to block”. For the same molecule, the “IFNβ stimulated STAT1 phosphorylation” value [10] was “able to block”, the “plasma IL-10 levels” value [11] was “increased” and the “plasma levels of TNF, IL-6 and IL-12” value [11] was “reduced”.
